Data on 6 compounds can be found in ChEMBL document CHEMBL1154547, “Salicylanilide esters of N-protected amino acids as novel antimicrobial agents” (Bioorg Med Chem Lett, 2009).

≈ marks a conversion by molar mass, not a printed value. Some results are limits rather than exact numbers.

Series [1] has as its system Trichosporon beigelii. As to the kind of experiment: Antifungal activity against Trichosporon beigelii 1188 after 24 hrs by broth microdilution method. Format: functional. Put shortly: (§1)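 In vitro antifungal screening against eight strains. Compounds tested at concentrations in the range 62.5–1.95 µmol/L.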
Series [2] relates to Candida albicans. As to the kind of experiment: Antifungal activity against Candida albicans ATCC 44859 after 24 hrs by broth microdilution method. It is filed as functional. The note with it: ATCC 44859, 24 h. Put shortly:
as §1
(Broth dilution looks for growth in wells or tubes with falling amounts of substance.)

The test system of series [3] is Trichophyton mentagrophytes. The experiment in a line: Antifungal activity against Trichophyton mentagrophytes 445 after 48 hrs by broth microdilution method. It is filed as functional. Put shortly: as §1
Series [4] concerns Candida tropicalis. As to the kind of experiment: Antifungal activity against Candida tropicalis ATCC 156 after 48 hrs by broth microdilution method. Format: functional. The note with it: ATCC 156, 48 h. Put shortly:
as §1

The subject of series [5] is Trichophyton mentagrophytes. The experiment in a line: Antifungal activity against Trichophyton mentagrophytes 445 after 24 hrs by broth microdilution method. It is filed as functional. An outline of the steps: as §1
For series [6], the system named is Mycobacterium tuberculosis. As to the kind of experiment: Antitubercular activity against Mycobacterium tuberculosis H37Rv at 6.25 ug/ml by microplate alamar blue assay. It is filed as functional. An outline of the steps: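 Primary single-concentration screen at the TAACF against M. tuberculosis H37Rv (ATCC 27294) in BACTEC 12B medium, read by Microplate Alamar Blue Assay. Each compound was tested at 6.25 per mL, or at the molar equivalent of the highest-molecular-weight compound in its congener series.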
(Resazurin is reduced to fluorescent resorufin, in cell work by metabolically active cells.)

Series [7] relates to Aspergillus fumigatus. As to the kind of experiment: Antifungal activity against Aspergillus fumigatus 231 after 48 hrs by broth microdilution method. It is filed as functional. An outline of the steps:
as §1

Series [8] is described as follows: Lipophilicity, log K of the compound. It is filed as physicochemical. Put shortly:
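Mobile phase used methanol as organic modifier. The capacity factor k was measured and log k calculated from it. Chiral compounds were measured several times.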

Series [9] concerns Lichtheimia corymbifera. The experiment in a line: Antifungal activity against Absidia corymbifera 272 after 24 hrs by broth microdilution method. It is filed as functional. Put shortly: as §1
For series [10], the system named is Pichia kudriavzevii. As to the kind of experiment: Antifungal activity against Candida krusei E28 after 24 hrs by broth microdilution method. It is filed as functional. Put shortly:
as §1

The test system of series [11] is Aspergillus fumigatus. As to the kind of experiment: Antifungal activity against Aspergillus fumigatus 231 after 24 hrs by broth microdilution method. It is filed as functional. Put shortly: as §1
Series [12] relates to Mycobacterium tuberculosis. As to the kind of experiment: Antitubercular activity against Mycobacterium tuberculosis H37Rv by microplate alamar blue assay. It is filed as functional.
Series [13] concerns Candida tropicalis. As to the kind of experiment: Antifungal activity against Candida tropicalis ATCC 156 after 24 hrs by broth microdilution method. Format: functional. The note with it: ATCC 156, 24 h. Put shortly:
as §1

Series [14] concerns Candida albicans. As to the kind of experiment: Antifungal activity against Candida albicans ATCC 44859 after 48 hrs by broth microdilution method. Format: functional. The note with it: ATCC 44859, 48 h. An outline of the steps:
as §1

In series [15] the test system is Nakaseomyces glabratus. As to the kind of experiment: Antifungal activity against Candida glabrata 20/I after 24 hrs by broth microdilution method. It is filed as functional. Put shortly: as §1
Series [16] concerns Pichia kudriavzevii. The experiment in a line: Antifungal activity against Candida krusei E28 after 48 hrs by broth microdilution method. It is filed as functional. An outline of the steps:
as §1

Series [17] deals with Trichosporon beigelii. The experiment in a line: Antifungal activity against Trichosporon beigelii 1188 after 48 hrs by broth microdilution method. It is filed as functional. An outline of the steps: as §1
The test system of series [18] is Lichtheimia corymbifera. The experiment in a line: Antifungal activity against Absidia corymbifera 272 after 48 hrs by broth microdilution method. It is filed as functional. An outline of the steps: as §1
For series [19], the system named is Nakaseomyces glabratus. As to the kind of experiment: Antifungal activity against Candida glabrata 20/I after 48 hrs by broth microdilution method. It is filed as functional. An outline of the steps:
as §1

With `CC(C)[C@@H](NC(=O)OCc1ccccc1)C(=O)Oc1ccc(Cl)cc1C(=O)Nc1ccc(Cl)cc1`, the IC80 (commonly the concentration at which the effect reaches the 80% level) in the series with Trichosporon beigelii [1] was greater than 62.5 µg/mL; in the series with Candida albicans [2], greater than 62.5 µg/mL; in series [3], 15.6 µg/mL (≈ 30.3 µM); in the series on Candida tropicalis [4], greater than 62.5 µg/mL; in series [5], 15.6 µg/mL (≈ 30.3 µM); in the series on Aspergillus fumigatus [7] it was greater than 62.5 µg/mL. Moreover, the concentration for an effect of 80% (IC80) in the series on Lichtheimia corymbifera [9] is greater than 62.5 µg/mL; in the series on Pichia kudriavzevii [10], 31.2 µg/mL (≈ 60.6 µM); with Aspergillus fumigatus [11], greater than 62.5 µg/mL; in the series with Candida tropicalis [13], greater than 62.5 µg/mL; in the series on Candida albicans [14] it was greater than 62.5 µg/mL; in the series with Nakaseomyces glabratus [15], greater than 62.5 µg/mL. For the same compound, the IC80 with Pichia kudriavzevii [16] was 31.2 µg/mL (≈ 60.6 µM); in the series on Trichosporon beigelii [17], greater than 62.5 µg/mL; in the series with Lichtheimia corymbifera [18], greater than 62.5 µg/mL; in the series on Nakaseomyces glabratus [19] it was greater than 62.5 µg/mL. Besides, in series [6], 6.25 µg/mL produced 77% inhibition. Also, the “log K” value in series [8] came out at 0.9417. Also, in series [12], the MIC – broadly, the lowest concentration that inhibits growth of the organism – is greater than 6.25 µg/mL.
Take `C[C@H](NC(=O)OCc1ccccc1)C(=O)Oc1ccc(Cl)cc1C(=O)Nc1cccc(Cl)c1`: the IC80 with Trichosporon beigelii [1] is greater than 62.5 µg/mL; in the series on Candida albicans [2] it was 31.2 µg/mL (≈ 64.1 µM); in series [3], 7.81 µg/mL (≈ 16 µM); in the series on Candida tropicalis [4] it was greater than 62.5 µg/mL; in series [5] it was 7.81 µg/mL (≈ 16 µM); with Aspergillus fumigatus [7], greater than 62.5 µg/mL. Moreover, the IC80 with Lichtheimia corymbifera [9] was 15.6 µg/mL (≈ 32.1 µM); in the series on Pichia kudriavzevii [10], 31.2 µg/mL (≈ 64.1 µM); in the series with Aspergillus fumigatus [11], 62.5 µg/mL (≈ 128 µM); with Candida tropicalis [13], greater than 62.5 µg/mL; in the series with Candida albicans [14], greater than 62.5 µg/mL; with Nakaseomyces glabratus [15], 31.2 µg/mL (≈ 64.1 µM). Also, the IC80 in the series on Pichia kudriavzevii [16] is 31.2 µg/mL (≈ 64.1 µM); in the series with Trichosporon beigelii [17], greater than 62.5 µg/mL; with Lichtheimia corymbifera [18] it was 15.6 µg/mL (≈ 32.1 µM); with Nakaseomyces glabratus [19], greater than 62.5 µg/mL. Further, 6.25 µg/mL produced 97% inhibition in series [6]. Moreover, the “log K” value in series [8] is recorded as 0.6995. For the same compound, in [12], the MIC amounted to 3.13 µg/mL (≈ 6.42 µM).
As to `O=C(CNC(=O)OCc1ccccc1)Oc1ccc(Cl)cc1C(=O)Nc1ccc(Cl)cc1`, the IC80 in the series with Trichosporon beigelii [1] was 62.5 µg/mL (≈ 132 µM); in the series with Candida albicans [2], 62.5 µg/mL (≈ 132 µM); in series [3], 15.6 µg/mL (≈ 33 µM); in the series with Candida tropicalis [4] it was 31.2 µg/mL (≈ 66 µM); in [5], 15.6 µg/mL (≈ 33 µM); in the series with Aspergillus fumigatus [7], greater than 62.5 µg/mL. For the same compound, the IC80 was 31.2 µg/mL (≈ 66 µM) in the series with Lichtheimia corymbifera [9]; 31.2 µg/mL (≈ 66 µM) in the series with Pichia kudriavzevii [10]; greater than 62.5 µg/mL in the series on Aspergillus fumigatus [11]; 31.2 µg/mL (≈ 66 µM) in the series on Candida tropicalis [13]; 62.5 µg/mL (≈ 132 µM) with Candida albicans [14]; 62.5 µg/mL (≈ 132 µM) in the series with Nakaseomyces glabratus [15]. In addition, the IC80 in the series on Pichia kudriavzevii [16] was 31.2 µg/mL (≈ 66 µM); in the series on Trichosporon beigelii [17] it was greater than 62.5 µg/mL; in the series on Lichtheimia corymbifera [18], 62.5 µg/mL (≈ 132 µM); with Nakaseomyces glabratus [19], 62.5 µg/mL (≈ 132 µM). Besides, 6.25 µg/mL produced 16% inhibition in [6]. Further, in series [8], the “log K” value is 0.6367. In [12], this compound yielded a minimal inhibitory concentration (MIC) greater than 6.25 µg/mL.
On to `CC(C)[C@H](NC(=O)OCc1ccccc1)C(=O)Oc1ccc(Cl)cc1C(=O)Nc1ccc(Cl)cc1`, for which the IC80 with Trichosporon beigelii [1] was greater than 62.5 µg/mL; in the series on Candida albicans [2], greater than 62.5 µg/mL; in [3], 15.6 µg/mL (≈ 30.3 µM); with Candida tropicalis [4], greater than 62.5 µg/mL; in series [5] it was 15.6 µg/mL (≈ 30.3 µM); in the series with Aspergillus fumigatus [7], greater than 62.5 µg/mL. The IC80 in the series with Lichtheimia corymbifera [9] is greater than 62.5 µg/mL; with Pichia kudriavzevii [10], 31.2 µg/mL (≈ 60.6 µM); in the series with Aspergillus fumigatus [11], greater than 62.5 µg/mL; in the series on Candida tropicalis [13], greater than 62.5 µg/mL; with Candida albicans [14], greater than 62.5 µg/mL; in the series on Nakaseomyces glabratus [15] it was greater than 62.5 µg/mL. Further, the 80% effect concentration (IC80) in the series with Pichia kudriavzevii [16] was 15.6 µg/mL (≈ 30.3 µM); with Trichosporon beigelii [17] it was 31.2 µg/mL (≈ 60.6 µM); in the series with Lichtheimia corymbifera [18], greater than 62.5 µg/mL; in the series with Nakaseomyces glabratus [19], greater than 62.5 µg/mL. Further, in series [6], the inhibition (as a rule, the change of the read-out against control, counted positive when it falls) at 6.25 µg/mL was found to be 38%. Further, the “log K” value in [8] is given as 0.9421. This compound also had an MIC in [12] greater than 6.25 µg/mL.
Regarding `OC(Cn1cncn1)(Cn1cncn1)c1ccc(F)cc1F` [FLUCONAZOLE], the IC80 in the series on Trichosporon beigelii [1] is 0.24 µg/mL (≈ 0.784 µM); with Candida albicans [2], 0.06 µg/mL (≈ 0.196 µM); in series [3], 3.91 µg/mL (≈ 12.8 µM); in the series with Candida tropicalis [4], greater than 125 µg/mL; in series [5], 1.95 µg/mL (≈ 6.37 µM); in the series with Aspergillus fumigatus [7] it was greater than 125 µg/mL. Moreover, the IC80 with Lichtheimia corymbifera [9] is greater than 125 µg/mL; in the series on Pichia kudriavzevii [10], 3.91 µg/mL (≈ 12.8 µM); in the series with Aspergillus fumigatus [11] it was greater than 125 µg/mL; in the series with Candida tropicalis [13], 0.12 µg/mL (≈ 0.392 µM); with Candida albicans [14] it was 0.12 µg/mL (≈ 0.392 µM); in the series with Nakaseomyces glabratus [15], 0.98 µg/mL (≈ 3.2 µM). In addition, the IC80 was 15.6 µg/mL (≈ 51 µM) with Pichia kudriavzevii [16], 0.48 µg/mL (≈ 1.57 µM) in the series with Trichosporon beigelii [17], greater than 125 µg/mL in the series on Lichtheimia corymbifera [18] and 3.91 µg/mL (≈ 12.8 µM) in the series with Nakaseomyces glabratus [19].
For the compound `NNC(=O)c1ccncc1` [ISONIAZID], the MIC in series [12] is 0.025 µg/mL (≈ 0.182 µM).
